Reference: PubChem BioAssay
The source made the active and inactive calls. Unless noted, no stated cut-off is given here; in the data, active means inhibition above about 30%; inactive means the rest.

Tests used:
[1] = reducers of endogenous Her2 protein level, primary screen, SKBR3 breast tumor cells, AlphaScreen, ATP viability (AID 461;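 active means Her2 level under about 52% in both replicate screens, with viability over 70% of control, limit read from the data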;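 on Her2 level: lower value means less Her2 protein in the cells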;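 on viability: percent of carrier control wells set as 100% viability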); settings: 18-24 h, measured here: SKBR3 viability, ATP luminescence, at 10 µM
[2] = molecular target: Receptor tyrosine-protein kinase erbB-2 (Homo sapiens) (UniProt P04626); experiment: as above; settings: 18-24 h, at 10 µM, stronger effect = lower value
Chain of Receptor tyrosine-protein kinase erbB-2 (Homo sapiens) (P04626 whole entry, looked up): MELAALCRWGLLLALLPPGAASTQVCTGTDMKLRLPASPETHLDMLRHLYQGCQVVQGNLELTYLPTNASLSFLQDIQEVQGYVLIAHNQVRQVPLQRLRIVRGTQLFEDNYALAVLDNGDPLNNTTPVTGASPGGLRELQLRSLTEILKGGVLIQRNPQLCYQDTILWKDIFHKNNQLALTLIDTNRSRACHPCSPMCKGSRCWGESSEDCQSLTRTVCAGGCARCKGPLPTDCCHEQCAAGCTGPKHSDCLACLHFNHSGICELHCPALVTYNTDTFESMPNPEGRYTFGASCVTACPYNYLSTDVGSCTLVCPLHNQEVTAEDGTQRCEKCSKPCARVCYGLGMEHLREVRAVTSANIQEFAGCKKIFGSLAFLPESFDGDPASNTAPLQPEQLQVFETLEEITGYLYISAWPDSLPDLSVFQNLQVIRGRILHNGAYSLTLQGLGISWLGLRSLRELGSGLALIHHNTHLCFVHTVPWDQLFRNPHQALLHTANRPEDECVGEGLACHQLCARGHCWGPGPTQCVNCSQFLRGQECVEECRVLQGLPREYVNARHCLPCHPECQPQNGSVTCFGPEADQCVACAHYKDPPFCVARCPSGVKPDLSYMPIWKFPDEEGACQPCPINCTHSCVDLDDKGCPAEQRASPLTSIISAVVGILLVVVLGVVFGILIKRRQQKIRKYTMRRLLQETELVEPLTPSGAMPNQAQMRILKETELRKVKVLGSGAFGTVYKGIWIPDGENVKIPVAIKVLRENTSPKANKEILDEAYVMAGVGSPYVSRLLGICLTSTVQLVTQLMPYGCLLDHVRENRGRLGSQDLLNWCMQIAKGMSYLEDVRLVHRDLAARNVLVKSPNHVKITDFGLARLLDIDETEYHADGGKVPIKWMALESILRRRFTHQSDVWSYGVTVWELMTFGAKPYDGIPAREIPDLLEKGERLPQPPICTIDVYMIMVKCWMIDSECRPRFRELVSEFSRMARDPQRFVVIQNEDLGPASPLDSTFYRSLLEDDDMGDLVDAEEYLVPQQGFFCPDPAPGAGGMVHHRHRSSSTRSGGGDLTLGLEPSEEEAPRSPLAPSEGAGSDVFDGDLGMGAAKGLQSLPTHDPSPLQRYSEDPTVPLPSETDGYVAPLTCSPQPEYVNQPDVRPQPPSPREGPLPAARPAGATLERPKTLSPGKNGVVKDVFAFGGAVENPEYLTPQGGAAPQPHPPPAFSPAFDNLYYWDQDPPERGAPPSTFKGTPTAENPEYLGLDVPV

[3] = SK-BR-3 cell growth inhibitors, pilot screen, 24 h, human (AID 572;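 active means viability at or below 10% of carrier control in both of two separate runs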;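 further: compound exposure lasted between 18 and 24 h rather than exactly 24 h; 100% = carrier-treated control wells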); settings: SK-BR-3 viability, CellTiter-Glo luminescence, at 10 µM, stronger effect = lower value
[4] = HUVEC growth inhibition – cell-based, human, primary screen (AID 575;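 active means viability at or below 30% in both replicate assays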;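 further: 100% = median of untreated cell wells with 0.1% DMSO on each plate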); settings: HUVEC proliferation, CellTiter-Glo luminescence, 72 h; at 10 µM; stronger effect = lower value
Summary of the method: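 material = primary HUVEC, no more than 12 passages | input = 1250 cells per well | controls = vehicle and MePR control wells | measured by = CTG luminescence | times = 72 h compound incubation | format = collagen-coated 384-well format | read-out = % viability vs DMSO wells | doses = single 10 µM dose, 0.1% DMSO, from 5x medium stock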

[5] = growth inhibitors of H69AR lung tumor, primary screen, human, duplicate replicates (AID 580;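 active means viability at or under a set limit in both replicates, limit being median viability minus 3 SD, cut at about 48% in these data, passing the limit was not always enough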;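 further: 100% = mean luminescence of untreated wells and 0% = no signal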); settings: H69AR lung tumor cells viability, ATP luminescence, 72 h; at 10 µM; stronger effect = lower value
[6] = reversal of MRP1-mediated doxorubicin resistance, pilot screen, H69AR cells, doxorubicin co-treatment (AID 601;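 active means viability loss from added drug above about 55%, and viability with drug at most 40%, in both replicates, limit read from the data, passing the limit was not always enough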); settings: CellTiter-Glo, 72 h, at 10 µM; for differential viability (reversal): stronger effect = higher value
[7] = 384-well plate pilot, post-Golgi transport modulator project, inhibition of yeast transport mutant growth (AID 636; in the data active means inhibition above about 31%); settings: absorbance 615 nm, about 18 h, stronger effect = higher value
[8] = growth suppression of yeast trafficking mutant, preliminary HTS, modulators of trafficking downstream of Golgi apparatus project, 1536-format plate, OD 615 nm (AID 637); settings: yeast transport mutant growth, absorbance 615 nm, 18 h; stronger effect = higher value
[9] = H69AR cells + 2 uM doxorubicin, measured here: viability with 2 uM doxorubicin, stronger effect = lower value
[10] = H69AR cells, compound alone cytotoxicity

Structure (SMILES)	viability [1] [%]	Her2 level [2]	viability [3]	viability [4]	viability [5]	differential viability (reversal) ([6]; H69AR cells + 2 uM doxorubicin)	viability [6, 9] [%]	viability [6, 10] [%]	inhibition [7]	inhibition [8]
CCNS(=O)(=O)c1ccc(S(=O)(=O)N(Cc2ccccn2)C2CCCCC2)cc1	102	87% (inactive)	102% (inactive)	109% (inactive)	88.9% (inactive)	13.6% (inactive)	75.3	88.9	-8.92% (inactive)	-5.17% (inactive)
CCCCc1nccn1CCn1ccnc1CCCC	87	85.5% (inactive)	87% (inactive)	97% (inactive)	85.8% (inactive)	-0.88% (inactive)	86.7	85.8	-3.47% (inactive)	1.61% (inactive)
CCOC(=O)CNC(=O)c1c(C)nn(-c2ccccc2)c1Cl	98.5	86.5% (inactive)	98.5% (inactive)	96.2% (inactive)	90% (inactive)	-0.915% (inactive)	90.9	90	-2.63% (inactive)	-7.27% (inactive)
COc1ccc2[nH]c(=O)c(CN(CC3CCCO3)C(=O)Nc3ccc(F)cc3)cc2c1 (stereo not given)	84.5	113% (inactive)	84.5% (inactive)	26.1% (active)	39.4% (active)	-8.38% (inactive)	47.8	39.4	-0.68% (inactive)	2.46% (inactive)
O=C(CN(c1ccc(F)cc1)S(=O)(=O)c1ccc2c(c1)OCCO2)Nc1ccc2c(c1)OCO2	83	89.5% (inactive)	83% (inactive)	91.3% (inactive)	99.8% (inactive)	4.63% (inactive)	95.2	99.8	0.8% (inactive)	4.03% (inactive)
CC(=O)N1CCc2cc(S(=O)(=O)NC(CC(C)C)C(=O)N3CCn4c3nc3ccccc34)ccc21 (stereo not given)	88.5	87.5% (inactive)	88.5% (inactive)	92% (inactive)	97.6% (inactive)	-3.44% (inactive)	101	97.6	-4.4% (inactive)	1.8% (inactive)
CCOc1ccc(N(C(C)=O)C2C=CS(=O)(=O)C2)cc1 (stereo not given)	91.5	90.5% (inactive)	91.5% (inactive)	95.7% (inactive)	94.9% (inactive)	2.48% (inactive)	92.4	94.9	-1.87% (inactive)	0.33% (inactive)
COc1ccccc1NC(=O)CSc1nnc(-c2ccncc2)n1CC1CCCO1 (stereo not given)	97	91% (inactive)	97% (inactive)	103% (inactive)	96.7% (inactive)	6.53% (inactive)	90.1	96.7	-5.33% (inactive)	-3.81% (inactive)
COCCNC(=O)Cn1nc(C(F)(F)F)c(Br)c1C	118	104% (inactive)	118% (inactive)	90.4% (inactive)	108% (inactive)	15.8% (inactive)	92.5	108	-4.27% (inactive)	-0.81% (inactive)
COc1cc(OC)cc(-c2nnc(Nc3nc4c(F)cccc4s3)o2)c1	95.5	74% (inactive)	95.5% (inactive)	5.89% (active)	69.4% (inactive)	-17.9% (inactive)	87.3	69.4	-5.07% (inactive)	13.4% (inactive)
CCN(CCCNC(=O)CC1Oc2ccc(C)cc2NC1=O)Cc1ccccc1 (stereo not given)	116	94.5% (inactive)	116% (inactive)	97.8% (inactive)	85% (inactive)	4.2% (inactive)	80.8	85	-2.27% (inactive)	-2.13% (inactive)
Cn1c(=O)cc(SCC(=O)N2CCOCC2)c2ccc(Cl)cc21	108	99.5% (inactive)	108% (inactive)	76.1% (inactive)	93.2% (inactive)	9.88% (inactive)	83.3	93.2	-2.37% (inactive)	-1.61% (inactive)
Cc1onc(-c2ccccc2Cl)c1C(=O)NCc1cccnc1	103	102% (inactive)	103% (inactive)	110% (inactive)	94.5% (inactive)	9.16% (inactive)	85.4	94.5	-4.8% (inactive)	6.13% (inactive)
CCOc1cccc(C(=O)Nc2cccc(-c3nc4ncccc4o3)c2C)c1	99	75.5% (inactive)	99% (inactive)	81.5% (inactive)	75.6% (inactive)	-12.9% (inactive)	88.5	75.6	-0.39% (inactive)	-0.97% (inactive)
